For data set [1], the system named is Zone of skin. Nature of the data set: Drug metabolism in Sprague-Dawley rat skin treated with (S)-Sulindac at 2 mg, ip after 0.5 to 4 hrs by HPLC analysis. Particulars: in vivo.
For data set [2], the system named is Zone of skin. Nature of the data set: Drug metabolism in Sprague-Dawley rat skin treated with (R)-Sulindac at 2 mg, ip after 0.5 to 4 hrs by HPLC analysis. The conditions noted are these: in vivo.
In data set [3] the test system is Brain. As to the kind of experiment: Drug metabolism in Sprague-Dawley rat brain treated with (R)-Sulindac at 2 mg, ip after 0.5 to 4 hrs by HPLC analysis. The conditions noted are these: in vivo.
The test system of data set [4] is Plasma. Nature of the data set: Drug metabolism in Sprague-Dawley rat plasma treated with (S)-Sulindac at 2 mg, ip after 0.5 to 4 hrs by HPLC analysis. The conditions noted are these: in vivo.
Data set [5] relates to Liver. As to the kind of experiment: Drug metabolism in Sprague-Dawley rat liver treated with (R)-Sulindac at 2 mg, ip after 0.5 to 4 hrs by HPLC analysis. The conditions noted are these: in vivo.
Data set [6] in a line: Retention time in rat plasma measured after 4 hrs ip injection of sulindac. The data set is classed as physicochemical, organism-based. The conditions noted are these: in vivo.
In data set [7] the test system is Plasma. Nature of the data set: Drug metabolism in Sprague-Dawley rat plasma treated with (R)-Sulindac at 2 mg, ip after 0.5 to 4 hrs by HPLC analysis. Particulars: in vivo.
Data set [8] concerns Liver. Nature of the data set: Drug metabolism in Sprague-Dawley rat liver treated with (S)-Sulindac at 2 mg, ip after 0.5 to 4 hrs by HPLC analysis. Particulars: in vivo.
The test system of data set [9] is Brain. As to the kind of experiment: Drug metabolism in Sprague-Dawley rat brain treated with (S)-Sulindac at 2 mg, ip after 0.5 to 4 hrs by HPLC analysis. Particulars: in vivo.
The target in data set [10] is Cytochrome P450 1A2 (Rattus norvegicus, UniProt P04799). Nature of the data set: Drug metabolism assessed as rat recombinant CYP1A2-mediated sulindac sulfone formation measured per pmol of protein at 200 uM after 90 mins by HPLC analysis. The data set is classed as ADME. Particulars: recombinant enzyme, 1.5 h. In outline: (§1)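 Recombinant rat or human P450 Supersomes (some with cytochrome b5, variable reductase) incubated with (R)-sulindac at 500 μM or (S)-sulindac at 200 μM plus NADPH-regenerating system in 100 mM potassium phosphate pH 7.4 at 37°C, linear up to 90 min; acetonitrile stop; sulfone by C18 HPLC at 330 nm; ≥3 runs; pmol/pmol enzyme/h, mean ± S.E.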

A further data set concerns the target Cytochrome P450 1B1 (Homo sapiens, UniProt Q16678). Nature of the data set: Drug metabolism assessed as human recombinant CYP1B1-mediated sulindac sulfone formation measured per pmol of protein at 200 uM after 90 mins by HPLC analysis. The conditions noted are these: recombinant enzyme, 1.5 h. The data set is classed as ADME. In outline:
as §1

The target of data set [11] is Cytochrome P450 1A2 (Homo sapiens, UniProt P05177). As to the kind of experiment: Drug metabolism assessed as human recombinant CYP1A2-mediated sulindac sulfone formation measured per pmol of protein at 200 uM after 90 mins by HPLC analysis. Particulars: recombinant enzyme, 1.5 h. The data set is classed as ADME. In outline:
as §1

For the next data set, the system named is A549. Nature of the data set: Potentiation of TBHP-induced cytotoxicity in human A549 cells at 500 uM incubated for 48 hrs prior to TBHP-challenge measured after 2 hrs. The data set is classed as functional, cell-based.
The target of data set [12] is Mitochondrial peptide methionine sulfoxide reductase (Rattus norvegicus, UniProt Q923M1). Nature of the data set: Drug metabolism in rat liver S100 fraction assessed as MSRA-mediated reduced product formation measured per mg of protein at 200 uM by HPLC analysis. The data set is classed as ADME, tissue-based.
Mitochondrial peptide methionine sulfoxide reductase, sequence (Q923M1 whole entry): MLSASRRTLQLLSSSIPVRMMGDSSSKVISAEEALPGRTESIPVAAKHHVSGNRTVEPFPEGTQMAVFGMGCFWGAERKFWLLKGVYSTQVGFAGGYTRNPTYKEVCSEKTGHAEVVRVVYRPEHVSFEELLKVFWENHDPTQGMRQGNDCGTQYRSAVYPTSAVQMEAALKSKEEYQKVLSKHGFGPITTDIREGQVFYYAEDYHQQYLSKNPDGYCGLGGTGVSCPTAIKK
The next data set addresses Cytochrome P450 1A1 (Rattus norvegicus, UniProt P00185). Nature of the data set: Drug metabolism assessed as rat recombinant CYP1A1-mediated sulindac sulfone formation measured per pmol of protein at 200 uM after 90 mins by HPLC analysis. The data set is classed as ADME. Particulars: recombinant enzyme, 1.5 h. A digest of the protocol:
as §1

In a further data set the test system is MRC5. Nature of the data set: Cytoprotective activity in TBHP-induced human MRC5 cells at 500 uM incubated for 48 hrs prior to TBHP-challenge measured after 2 hrs. The data set is classed as functional, cell-based. A digest of the protocol:
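Normal lung cells preincubated 48 h with 500 μM (R)- or (S)-sulindac or no drug, then challenged with TBHP; viability expressed as percent of cells not exposed to TBHP; mean and S.E. of five repeats; p < 0.05 versus no-drug controls.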

The target of another data set is Cytochrome P450 2C9 (Homo sapiens, UniProt P11712). As to the kind of experiment: Drug metabolism assessed as human recombinant CYP2C9-mediated sulindac sulfone formation measured per pmol of protein at 200 uM after 90 mins by HPLC analysis. Format: ADME. Particulars: recombinant enzyme, 1.5 h. In outline: as §1
Cytochrome P450 2C9, sequence (P11712 whole entry): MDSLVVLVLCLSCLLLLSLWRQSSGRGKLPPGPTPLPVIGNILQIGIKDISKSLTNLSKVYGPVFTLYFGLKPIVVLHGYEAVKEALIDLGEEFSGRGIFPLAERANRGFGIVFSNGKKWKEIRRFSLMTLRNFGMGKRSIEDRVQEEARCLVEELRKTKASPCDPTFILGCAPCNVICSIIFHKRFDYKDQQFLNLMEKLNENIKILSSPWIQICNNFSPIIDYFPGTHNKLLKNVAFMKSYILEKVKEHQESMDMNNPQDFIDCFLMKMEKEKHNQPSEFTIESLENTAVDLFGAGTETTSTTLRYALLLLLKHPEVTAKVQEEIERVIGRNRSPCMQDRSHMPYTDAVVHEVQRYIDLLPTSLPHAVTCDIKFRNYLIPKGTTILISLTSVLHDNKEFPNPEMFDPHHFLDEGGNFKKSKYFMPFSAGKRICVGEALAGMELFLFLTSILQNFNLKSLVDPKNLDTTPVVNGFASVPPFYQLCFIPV
The next data set has as its target Cytochrome P450 2C19 (Homo sapiens, UniProt P33261). Nature of the data set: Drug metabolism assessed as human recombinant CYP2C19-mediated sulindac sulfone formation measured per pmol of protein at 200 uM after 90 mins by HPLC analysis. The data set is classed as ADME. Particulars: recombinant enzyme, 1.5 h. In outline: as §1
The target in another data set is Cytochrome P450 2B1 (Rattus norvegicus, UniProt P00176). Nature of the data set: Drug metabolism assessed as rat recombinant CYP2B1-mediated sulindac sulfone formation measured per pmol of protein at 200 uM after 90 mins by HPLC analysis. Format: ADME. Particulars: recombinant enzyme, 1.5 h. A digest of the protocol:
as §1

A further data set has as its target Cytochrome P450 3A4 (Homo sapiens, UniProt P08684). As to the kind of experiment: Drug metabolism assessed as human recombinant CYP3A4-mediated sulindac sulfone formation measured per pmol of protein at 200 uM after 90 mins by HPLC analysis. The data set is classed as ADME. The conditions noted are these: recombinant enzyme, 1.5 h. A digest of the protocol: as §1

A further data set concerns the target Cytochrome P450 2D6 (Homo sapiens, UniProt P10635). Nature of the data set: Drug metabolism assessed as human recombinant CYP2D6-mediated sulindac sulfone formation measured per pmol of protein at 200 uM after 90 mins by HPLC analysis. Format: ADME. Particulars: recombinant enzyme, 1.5 h. In outline: as §1
The target in a further data set is Cytochrome P450 3A2 (Rattus norvegicus, UniProt P05183). Nature of the data set: Drug metabolism assessed as rat recombinant CYP3A2-mediated sulindac sulfone formation measured per pmol of protein at 200 uM after 90 mins by HPLC analysis. The data set is classed as ADME. Particulars: recombinant enzyme, 1.5 h. A digest of the protocol:
as §1

The target in the next data set is Cytochrome P450 2C8 (Homo sapiens, UniProt P10632). As to the kind of experiment: Drug metabolism assessed as human recombinant CYP2C8-mediated sulindac sulfone formation measured per pmol of protein at 200 uM after 90 mins by HPLC analysis. Particulars: recombinant enzyme, 1.5 h. The data set is classed as ADME. A digest of the protocol: as §1
Cytochrome P450 2C8, sequence (P10632 whole entry): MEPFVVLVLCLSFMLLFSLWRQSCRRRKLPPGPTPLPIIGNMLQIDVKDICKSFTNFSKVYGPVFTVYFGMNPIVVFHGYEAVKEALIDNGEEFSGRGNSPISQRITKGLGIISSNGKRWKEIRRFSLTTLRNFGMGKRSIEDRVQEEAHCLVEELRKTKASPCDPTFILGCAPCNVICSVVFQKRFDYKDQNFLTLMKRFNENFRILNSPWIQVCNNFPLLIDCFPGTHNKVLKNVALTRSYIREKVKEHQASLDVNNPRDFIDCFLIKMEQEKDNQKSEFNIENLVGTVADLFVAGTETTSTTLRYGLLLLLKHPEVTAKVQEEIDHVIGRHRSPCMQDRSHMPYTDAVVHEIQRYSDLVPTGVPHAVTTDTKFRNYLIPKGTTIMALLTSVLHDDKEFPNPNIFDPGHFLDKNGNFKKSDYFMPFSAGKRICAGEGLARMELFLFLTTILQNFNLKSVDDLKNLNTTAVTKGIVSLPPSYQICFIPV
A further data set relates to Liver microsome. Nature of the data set: Drug metabolism in rat liver microsomes at 200 µM after 60 mins by HPLC analysis in presence of NADPH. The conditions noted are these: 1 h. (In general: Liver microsomes are vesicles of endoplasmic reticulum, rich in cytochrome P450 enzymes.)

Molecules are shown by their SMILES. Activity calls are given as the source filed them. The rule behind the calls is not given here.

Cytochrome P450 2D6, sequence (P10635 whole entry): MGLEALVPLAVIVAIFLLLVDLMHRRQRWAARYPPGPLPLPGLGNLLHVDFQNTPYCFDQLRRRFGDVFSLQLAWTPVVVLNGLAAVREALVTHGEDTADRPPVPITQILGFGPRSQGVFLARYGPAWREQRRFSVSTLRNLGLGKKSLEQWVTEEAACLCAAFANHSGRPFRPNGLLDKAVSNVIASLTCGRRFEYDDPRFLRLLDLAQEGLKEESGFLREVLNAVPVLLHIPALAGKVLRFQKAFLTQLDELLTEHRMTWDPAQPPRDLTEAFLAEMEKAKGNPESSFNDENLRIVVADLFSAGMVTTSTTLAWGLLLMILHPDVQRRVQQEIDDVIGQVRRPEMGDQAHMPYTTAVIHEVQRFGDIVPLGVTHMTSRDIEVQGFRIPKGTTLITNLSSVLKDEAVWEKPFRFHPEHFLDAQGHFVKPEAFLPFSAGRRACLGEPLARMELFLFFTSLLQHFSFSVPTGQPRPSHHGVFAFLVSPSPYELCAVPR
Cytochrome P450 3A2, sequence (P05183 whole entry): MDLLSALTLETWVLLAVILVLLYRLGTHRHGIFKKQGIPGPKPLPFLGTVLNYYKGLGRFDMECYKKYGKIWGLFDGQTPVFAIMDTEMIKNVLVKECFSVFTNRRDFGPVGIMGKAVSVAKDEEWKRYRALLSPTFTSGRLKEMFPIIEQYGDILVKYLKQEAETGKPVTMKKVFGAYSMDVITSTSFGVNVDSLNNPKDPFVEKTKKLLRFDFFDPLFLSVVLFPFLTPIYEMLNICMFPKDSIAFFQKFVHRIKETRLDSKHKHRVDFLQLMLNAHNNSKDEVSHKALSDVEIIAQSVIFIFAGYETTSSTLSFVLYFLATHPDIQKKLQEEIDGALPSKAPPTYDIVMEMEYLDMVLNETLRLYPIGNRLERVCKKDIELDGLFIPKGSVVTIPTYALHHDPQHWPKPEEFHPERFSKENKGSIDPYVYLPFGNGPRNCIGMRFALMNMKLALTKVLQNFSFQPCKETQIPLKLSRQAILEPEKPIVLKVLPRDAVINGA
Cytochrome P450 3A4, sequence (P08684 whole entry): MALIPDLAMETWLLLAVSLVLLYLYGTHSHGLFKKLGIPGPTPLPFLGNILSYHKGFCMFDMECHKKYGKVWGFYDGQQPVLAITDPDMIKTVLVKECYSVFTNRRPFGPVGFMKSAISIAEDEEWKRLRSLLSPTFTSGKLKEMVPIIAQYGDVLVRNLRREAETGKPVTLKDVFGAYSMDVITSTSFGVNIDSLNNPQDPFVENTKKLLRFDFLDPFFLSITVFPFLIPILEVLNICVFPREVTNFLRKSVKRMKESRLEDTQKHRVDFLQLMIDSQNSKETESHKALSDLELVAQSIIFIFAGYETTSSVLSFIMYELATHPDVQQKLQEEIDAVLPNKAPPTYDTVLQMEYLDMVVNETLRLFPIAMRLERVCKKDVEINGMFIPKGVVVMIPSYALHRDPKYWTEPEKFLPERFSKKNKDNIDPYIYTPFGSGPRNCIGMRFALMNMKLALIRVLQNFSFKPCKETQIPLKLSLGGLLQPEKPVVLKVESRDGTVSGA
Cytochrome P450 1B1, sequence (Q16678 whole entry): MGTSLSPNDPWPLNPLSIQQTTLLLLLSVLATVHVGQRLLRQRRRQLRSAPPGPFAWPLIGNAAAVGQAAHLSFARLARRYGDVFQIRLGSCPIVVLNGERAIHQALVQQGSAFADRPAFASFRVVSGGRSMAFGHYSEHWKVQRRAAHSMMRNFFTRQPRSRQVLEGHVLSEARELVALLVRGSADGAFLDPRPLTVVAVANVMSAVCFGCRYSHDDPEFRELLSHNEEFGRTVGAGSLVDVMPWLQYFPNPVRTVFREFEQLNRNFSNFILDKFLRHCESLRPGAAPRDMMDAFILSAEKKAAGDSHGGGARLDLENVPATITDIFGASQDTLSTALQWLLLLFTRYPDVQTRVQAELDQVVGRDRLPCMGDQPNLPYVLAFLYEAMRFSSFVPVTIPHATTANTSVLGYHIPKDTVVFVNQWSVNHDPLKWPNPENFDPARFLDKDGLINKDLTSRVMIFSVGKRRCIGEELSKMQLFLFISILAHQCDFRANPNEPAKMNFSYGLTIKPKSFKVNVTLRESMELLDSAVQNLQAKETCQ
Cytochrome P450 2B1, sequence (P00176 whole entry): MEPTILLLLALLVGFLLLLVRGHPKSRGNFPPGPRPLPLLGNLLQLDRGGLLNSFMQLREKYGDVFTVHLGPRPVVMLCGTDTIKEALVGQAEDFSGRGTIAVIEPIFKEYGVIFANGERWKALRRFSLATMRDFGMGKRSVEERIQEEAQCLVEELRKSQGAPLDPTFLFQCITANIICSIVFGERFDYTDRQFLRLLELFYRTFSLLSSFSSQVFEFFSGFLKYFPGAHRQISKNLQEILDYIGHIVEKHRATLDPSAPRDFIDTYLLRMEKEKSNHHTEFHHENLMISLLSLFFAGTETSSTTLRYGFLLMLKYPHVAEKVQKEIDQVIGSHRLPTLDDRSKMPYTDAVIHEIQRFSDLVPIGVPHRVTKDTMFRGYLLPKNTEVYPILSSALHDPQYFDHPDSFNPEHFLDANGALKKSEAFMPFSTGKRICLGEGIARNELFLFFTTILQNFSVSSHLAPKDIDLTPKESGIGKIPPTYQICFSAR
Cytochrome P450 1A2 (Homo sapiens, UniProt P05177), sequence (P05177 whole entry): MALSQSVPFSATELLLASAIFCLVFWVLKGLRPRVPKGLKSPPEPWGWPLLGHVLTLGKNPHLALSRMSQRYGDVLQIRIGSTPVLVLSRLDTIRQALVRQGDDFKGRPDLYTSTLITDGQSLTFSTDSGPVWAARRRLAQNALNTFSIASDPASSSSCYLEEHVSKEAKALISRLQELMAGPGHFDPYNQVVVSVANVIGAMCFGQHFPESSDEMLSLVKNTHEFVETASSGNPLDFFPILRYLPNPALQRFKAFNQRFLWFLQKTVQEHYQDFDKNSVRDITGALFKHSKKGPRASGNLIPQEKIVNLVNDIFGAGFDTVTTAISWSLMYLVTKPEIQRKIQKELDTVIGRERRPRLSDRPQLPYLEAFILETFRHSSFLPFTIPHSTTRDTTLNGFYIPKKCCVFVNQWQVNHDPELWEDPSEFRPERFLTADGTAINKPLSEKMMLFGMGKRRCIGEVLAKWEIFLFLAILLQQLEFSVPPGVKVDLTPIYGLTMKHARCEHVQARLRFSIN
Cytochrome P450 2C19, sequence (P33261 whole entry): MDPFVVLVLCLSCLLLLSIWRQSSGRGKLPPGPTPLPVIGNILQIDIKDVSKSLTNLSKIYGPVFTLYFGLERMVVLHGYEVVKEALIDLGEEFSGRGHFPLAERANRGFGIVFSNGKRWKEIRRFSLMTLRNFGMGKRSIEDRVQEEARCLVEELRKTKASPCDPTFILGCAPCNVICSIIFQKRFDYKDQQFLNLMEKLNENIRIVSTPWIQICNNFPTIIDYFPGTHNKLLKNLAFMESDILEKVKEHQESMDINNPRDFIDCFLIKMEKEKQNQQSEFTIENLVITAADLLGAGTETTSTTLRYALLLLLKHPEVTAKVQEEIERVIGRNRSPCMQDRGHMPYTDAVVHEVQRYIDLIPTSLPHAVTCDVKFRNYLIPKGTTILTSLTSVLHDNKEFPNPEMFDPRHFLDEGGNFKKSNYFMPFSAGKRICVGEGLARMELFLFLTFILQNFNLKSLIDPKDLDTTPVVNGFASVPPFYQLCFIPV

Take `CSc1ccc(/C=C2/C(C)=C(CC(=O)O)c3cc(F)ccc32)cc1` [SULINDAC SULFIDE]: the Drug metabolism result with Zone of skin [1], in the data set on Zone of skin [2], with Brain [3], with Plasma [4], with Liver [5] and with Plasma [7] was “metabolite_detected” throughout. In addition, the Drug metabolism result with Liver [8] and with Brain [9] was “metabolite_detected” throughout. This compound returned a Retention_time in [6] of 7.1 min.

For `CC1=C(CC(=O)O)c2cc(F)ccc2/C1=C\c1ccc([S@+](C)[O-])cc1`, the Drug metabolism on Cytochrome P450 1A2 [10] is 24 pmol/h; on Cytochrome P450 1B1, 0 pmol/h; at Cytochrome P450 1A2 [11], 34 pmol/h; in [12] it was “metabolite_detected”; on Cytochrome P450 1A1, 22 pmol/h; at Cytochrome P450 2C9, “metabolite_not_detected”. For the same compound, the Drug metabolism entry is “metabolite_not_detected” at Cytochrome P450 2C19; “metabolite_not_detected” on Cytochrome P450 2B1; 29 pmol/h on Cytochrome P450 3A4; “metabolite_not_detected” on Cytochrome P450 2D6; “metabolite_not_detected” on Cytochrome P450 3A2; “metabolite_not_detected” on Cytochrome P450 2C8. Moreover, the result with A549 and with MRC5 was Active.

`CC1=C(CC(=O)O)c2cc(F)ccc2/C1=C\c1ccc(S(C)(=O)=O)cc1` [EXISULIND]: the Drug metabolism result in the data set on Zone of skin [1], with Zone of skin [2], in the data set on Brain [3], in the data set on Plasma [4], in the data set with Liver microsome and in the data set on Liver [5] was “metabolite_detected” throughout. The Drug metabolism result with Plasma [7], with Liver [8] and in the data set on Brain [9] was “metabolite_detected” in each case. Besides, the Retention_time in data set [6] was found to be 1.5 min.

Source of the values: ChEMBL document CHEMBL3525907, “Studies on the metabolism and biological activity of the epimers of sulindac” (Drug Metab Dispos, 2011).
